M1 PAM: human M1 muscarinic receptor positive allosteric modulators, primary screen, CHO-K1 cells, Fluo-8 calcium fluorescence, 1536-well; 0.088% of 360,000 active; CHO-K1 hM1, ACh EC20; 0% = ACh EC20, 100% = maximal ACh; activation, % at 3 µM; Muscarinic acetylcholine receptor M1 (Homo sapiens), P11229; in the data active = activation above about 19%, passing the limit was not always enough
TAAR1 antagonist: human TAAR1 antagonists, primary screen, Fluo-8 calcium fluorescence, CHO RD-HGA16 cells | antagonist | inhibition, % at 3 µM | AID 624466, 2012 | Trace amine-associated receptor 1 (Homo sapiens), Q96RJ0 | 1.5% of 360,000 active;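 active = inhibition above a per-plate cutoff, the mean inhibition of test compounds on that plate plus 3 SD, cut at about 49% in these data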;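 also: 0% = DMSO plus EC80 beta-PEA response and 100% = DMSO alone without agonist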
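Assay system: CHO-derived RD-HGA16 cells stably expressing human TAAR1 plus Gα16. Timing: 140 s kinetic read after compound, 140 s after agonist. Technique: kinetic Fluo-8 calcium fluorescence measurement. Measure: % inhibition of agonist calcium response.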
M1 antag: human M1 muscarinic receptor antagonists, primary screen, CHO-K1 cells, Fluo-8 calcium fluorescence, 1536-well | CHO-K1 hM1, ACh EC80 antagonist | inhibition, % at 3 µM | 1.3% of 360,000 active | AID 588852, 2011;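 active = percent inhibition above its own plate's cutoff, namely the mean of that plate's compound wells plus 3 SD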;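 also: peak over basal fluorescence ratio during 140 s after agonist addition; 0% = ACh EC80 plus DMSO and 100% = DMSO alone without agonist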
TAAR1 agonist: human TAAR1 agonists, primary screen, Fluo-8 calcium fluorescence, CHO RD-HGA16 cells; Trace amine-associated receptor 1 (Homo sapiens), Q96RJ0; vehicle wells 0%, saturating PEA agonist 100%; activation, % at 3 µM; 0.99% of 360,000 active; AID 624467, 2012;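 active = activation above the mean activation of all test compounds in the run plus 3 SD, cut at about 38% in these data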
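test system = CHO RD-HGA16 cells carrying human TAAR1 plus Gα16 | schedule = 17-24 h seeding, 75 min 37 °C dye, 30 min RT | compound dosing = 3 µM single concentration | control set = DMSO and PEA EC100 | replicates = n 1 | signal = Fluo-8 fluorescence, 5 s baseline then 140 s kinetic read | measure = percent activation vs PEA EC100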
CHRM1 agonist: human M1 muscarinic receptor agonists, primary screen, Fluo-8 calcium fluorescence, CHO-K1 cells, HTS | Muscarinic acetylcholine receptor M1 (Homo sapiens), P11229 | CHO-K1 hM1, agonist mode; 0% DMSO, 100% acetylcholine EC100 | activation, % at 3 µM | 0.33% of 360,000 active;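 active = activation above the run's mean compound activation plus 3 SD, cut at about 16% in these data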;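 also: peak over basal fluorescence ratio within a 140 s kinetic read after compound addition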
HTR2A ag: mouse Htr2a agonists via beta-arrestin recruitment, primary screen, cell-based, luminescence | 5-hydroxytryptamine receptor 2A (Mus musculus), P35363 | activation, % at 7.6 µM | AID 624169, 2012 | 0.66% of 360,000 active | CHO-K1 mHTR2A beta-arrestin complementation; percent of 30 µM serotonin response;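 active = activation above a run cutoff, the mean activation of all tested compounds plus 3 SD, cut at about 14% in these data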;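 also: 0% = plate median of compound wells and 100% = 30 µM serotonin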
OPRM1 ag: OPRM1 agonists via beta-arrestin recruitment, confirmation, counter-screen for mouse HTR2A agonist project, cell-based, luminescence, single concentration | shares compounds with HTR2A ag | U2OS OPRM1 beta-arrestin PathHunter; DMSO 0%, DAMGO 9.3 µM 100% | activation, % at 9.3 µM | 5.3% of 2,300 active | AID 624380, 2012;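 active = mean activation above the mean of DMSO-only wells plus 3 SD, cut at about 0.5% in these data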
Target sequence (P35372 whole entry, looked up): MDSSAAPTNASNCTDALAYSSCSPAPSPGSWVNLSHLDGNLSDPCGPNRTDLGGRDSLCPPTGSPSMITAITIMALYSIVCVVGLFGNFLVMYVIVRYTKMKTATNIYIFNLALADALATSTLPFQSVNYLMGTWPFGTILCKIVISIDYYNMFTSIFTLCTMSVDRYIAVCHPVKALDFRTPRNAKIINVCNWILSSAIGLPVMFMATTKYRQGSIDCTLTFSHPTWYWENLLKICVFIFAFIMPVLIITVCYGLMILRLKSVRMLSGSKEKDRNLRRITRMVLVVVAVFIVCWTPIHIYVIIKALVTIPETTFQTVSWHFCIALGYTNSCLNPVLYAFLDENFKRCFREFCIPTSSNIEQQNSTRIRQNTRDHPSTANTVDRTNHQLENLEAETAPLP
m5-HT2A ag conf: mouse HTR2A agonists, beta-arrestin recruitment, confirmation, cell-based, luminescence, CHO-K1 PathHunter, triplicate; 19% of 2,300 active; DMSO 0%, 30 µM serotonin 100%; activation, % at 7.6 µM; shares compounds with HTR2A ag;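 active = mean activation across triplicates above the hit threshold derived in the original primary screen, cut at about 15% in these data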
* = called active by the depositor. A selection: hits, their analogues and other compounds. The true share with any hit is near 3.9%.

For O=C(c1ccco1)N1CCN(Cc2ccccc2Br)CC1 the results were M1 PAM 7, TAAR1 antagonist -8, M1 antag -10, TAAR1 agonist -2, CHRM1 agonist -9, HTR2A ag 16*, OPRM1 ag -1 and m5-HT2A ag conf 64*.
`COC(CNC(=O)c1ccc2c(c1)nc(C)n2-c1ccc(F)c(F)c1)OC` gave M1 PAM 7, TAAR1 antagonist 1, M1 antag -11, TAAR1 agonist 5, CHRM1 agonist -1, HTR2A ag 15*, OPRM1 ag -1 and m5-HT2A ag conf -3.
O=C(O)c1ccc(/C=N/Nc2ccc(C(F)(F)F)cn2)cc1 was read as M1 PAM 10, TAAR1 antagonist 28, M1 antag -1, TAAR1 agonist 6, CHRM1 agonist -7, HTR2A ag 18*, OPRM1 ag -1 and m5-HT2A ag conf -2.
`O=[N+]([O-])c1ccc(Nc2ccc(F)cc2)nc1` gave M1 PAM -3, TAAR1 antagonist -11, M1 antag 1, TAAR1 agonist 0, CHRM1 agonist -7 and HTR2A ag -7.
Screening CCOC(=O)C1(CCOc2ccccc2)CCN(Cc2cc(OC)c(O)c(OC)c2)CC1 returned M1 PAM 0, TAAR1 antagonist 6, M1 antag -8, TAAR1 agonist 0, CHRM1 agonist -6 and HTR2A ag -2.
`Cc1csc(=O)n1CC(=O)OCc1nnc(-c2ccccc2)o1` gave M1 PAM -3, TAAR1 antagonist -9, M1 antag 2, TAAR1 agonist 4, CHRM1 agonist -1, HTR2A ag 21*, OPRM1 ag 0 and m5-HT2A ag conf -1.
Screening CC(=O)Nc1cc(NC(C)=O)cc(C(=O)OCC(=O)c2ccc3c(c2)NC(=O)CO3)c1 returned M1 PAM -1, TAAR1 antagonist 0, M1 antag -4, TAAR1 agonist 0, CHRM1 agonist -1, HTR2A ag 20*, OPRM1 ag -1 and m5-HT2A ag conf -4.
`CCOc1ccc(NC2c3ccccc3C(=O)N2Cc2ccco2)cc1` (stereo unspecified) gave M1 PAM -3, TAAR1 antagonist -33, M1 antag 1, TAAR1 agonist -3, CHRM1 agonist -4, HTR2A ag 38*, OPRM1 ag 0 and m5-HT2A ag conf -4.
Screening COc1cccc(C2C(C(=O)c3cccs3)=C(O)C(=O)N2CCN2CCOCC2)c1OC (stereo unspecified) returned M1 PAM 18, TAAR1 antagonist 5, M1 antag -15, TAAR1 agonist -1, CHRM1 agonist -2 and HTR2A ag -1.
`CC(C)(C)n1nc2c(c1NC(=O)C1CC(=O)N(c3ccc(Cl)cc3)C1)CS(=O)(=O)C2` (stereo unspecified) gave M1 PAM -2, TAAR1 antagonist 33, M1 antag 8, TAAR1 agonist 5, CHRM1 agonist -2 and HTR2A ag -2.
For COc1ccccc1Nc1nnc(SCC(=O)NC(=O)Nc2ccc3c(c2)OCCO3)s1 the results were M1 PAM 12, TAAR1 antagonist 11, M1 antag -4, TAAR1 agonist 2, CHRM1 agonist -6 and HTR2A ag -1.

Assay outcomes: PubChem BioAssay, The Scripps Research Institute Molecular Screening Center
